# Columns and labels:
# [1] = tested on: Mycolicibacterium smegmatis; test: Potentiation of Cefoxitin-induced antibacterial activity against Mycobacterium smegmatis mc2 155 ATCC 700084 assessed as fold reduction in Cefoxitin MIC at 60 uM incubated for 48 hrs by alamarblue dye based broth microdilution method; type: functional
# Summary of the method: (§1)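 Inoculum from 48 h cultures set to 5 x 10^5 CFU/mL in 7H9 + ADC and pre-dosed with compound from DMSO stock at fixed concentration. β-lactam two-fold serially diluted from top concentration, with an antibiotic-only control series. Stationary 37 °C for 48 h, then alamarBlue for 8 h. MIC is the lowest blue (non-viable) well. Fold reduction is relative to the antibiotic-only MIC. Duplicates, at least two repeats.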
# [2] = tested on: Mycolicibacterium smegmatis; test: Potentiation of Ampicillin-induced antibacterial activity against Mycobacterium smegmatis mc2 155 ATCC 700084 assessed as Ampicillin MIC at 60 uM incubated for 48 hrs by alamarblue dye based broth microdilution method (reference value: 128 ug/ml); type: functional; summary of the method: as §1
# [3] = tested on: Mycolicibacterium smegmatis; test: Potentiation of Ceftazidime-induced antibacterial activity against Mycobacterium smegmatis mc2 155 ATCC 700084 assessed as Ceftazidime MIC at 60 uM incubated for 48 hrs by alamarblue dye based broth microdilution method (reference value: 512 ug/ml); type: functional; summary of the method: as §1
# [4] = tested on: Mycolicibacterium smegmatis; test: Antibiofilm activity against Mycobacterium smegmatis mc2 155 ATCC 700084 assessed as inhibition of biofilm formation measured after 24 hrs by crystal violet reporter assay; type: functional, organism-based; conditions: MC2 155 ATCC 700084, 24 h
# [5] = tested on: Mycolicibacterium smegmatis; test: Potentiation of oxacillin-induced antibacterial activity against Mycobacterium smegmatis mc2 155 ATCC 700084 assessed as fold reduction in oxacillin MIC at 60 uM incubated for 48 hrs by alamarblue dye based broth microdilution method; type: functional; summary of the method: as §1
# [6] = tested on: Mycolicibacterium smegmatis; test: Potentiation of Oxacillin-induced antibacterial activity against Mycobacterium smegmatis mc2 155 ATCC 700084 assessed as Oxacillin MIC at 60 uM incubated for 48 hrs by alamarblue dye based broth microdilution method (Rvb =512 ug/ml); type: functional; summary of the method: as §1
# [7] = tested on: Mycolicibacterium smegmatis; test: Antibiofilm activity against Mycobacterium smegmatis mc2 155 ATCC 700084 assessed as dispersion of preformed biofilms measured after 24 hrs by crystal violet reporter assay; type: functional, organism-based; conditions: MC2 155 ATCC 700084, 24 h
# Summary of the method: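 Cultures (48 h) diluted to 0.01 in M9 minimal salts with glucose, MgSO4 and CaCl2 in PVC plates. Biofilm grown stationary at 37 °C for 48 h, washed, then fresh medium with compound added for 24 h at 37 °C. Stained with 0.1% crystal violet 30 min, solubilised in 95% ethanol, OD540 read. Media blanks subtracted. Dispersion calculated against untreated biofilm wells. At least three repeats.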
# [8] = tested on: Mycolicibacterium smegmatis; test: Potentiation of Cefotaxime-induced antibacterial activity against Mycobacterium smegmatis mc2 155 ATCC 700084 assessed as Cefotaxime MIC at 60 uM incubated for 48 hrs by alamarblue dye based broth microdilution method (reference value: 128 ug/ml); type: functional; summary of the method: as §1
# [9] = tested on: Mycolicibacterium smegmatis; test: Potentiation of Ampicillin-induced antibacterial activity against Mycobacterium smegmatis mc2 155 ATCC 700084 assessed as fold reduction in Ampicillin MIC at 60 uM incubated for 48 hrs by alamarblue dye based broth microdilution method; type: functional; summary of the method: as §1
# [10] = tested on: Mycolicibacterium smegmatis; test: Potentiation of Cefoxitin-induced antibacterial activity against Mycobacterium smegmatis mc2 155 ATCC 700084 assessed as Cefoxitin MIC at 60 uM incubated for 48 hrs by alamarblue dye based broth microdilution method (reference value: 16 ug/ml); type: functional; summary of the method: as §1
# [11] = tested on: Mycolicibacterium smegmatis; test: Antibacterial activity against Mycobacterium smegmatis mc2 155 ATCC 700084 assessed as inhibition of bacterial growth incubated for 48 hrs by alamarblue dye based broth microdilution method; type: functional
# Summary of the method: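 Inoculum from 48 h cultures set to 5 x 10^5 CFU/mL in 7H9 + ADC. Compound in DMSO two-fold serially diluted from 200 µM top concentration. Stationary 37 °C for 48 h, then alamarBlue for 8 h at 37 °C. MIC is the lowest concentration with no viable bacteria (blue, not pink). Duplicate wells, at least two independent repeats.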
# [12] = tested on: Mycolicibacterium smegmatis; test: Potentiation of Cefotaxime-induced antibacterial activity against Mycobacterium smegmatis mc2 155 ATCC 700084 assessed as fold reduction in Cefotaxime MIC at 60 uM incubated for 48 hrs by alamarblue dye based broth microdilution method; type: functional; summary of the method: as §1
# [13] = tested on: Mycolicibacterium smegmatis; test: Potentiation of Ceftazidime-induced antibacterial activity against Mycobacterium smegmatis mc2 155 ATCC 700084 assessed as fold reduction in Ceftazidime MIC at 60 uM incubated for 48 hrs by alamarblue dye based broth microdilution method; type: functional; summary of the method: as §1
# [14] = Hemolytic activity in sheep RBC assessed as hemolysis at 500 uM measured after 1 hr by UV spectrometer analysis; type: ADME, cell-based, Ovis aries, Erythrocyte; conditions: sheep red blood cells (erythrocytes), read-out: Activity
# Summary of the method: (§2)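 Mechanically defibrinated sheep blood was centrifuged, and the cells were washed and resuspended in PBS three times, then diluted 10-fold. Compound was added from DMSO stock. Controls were 1% Triton X (100% lysis) and PBS (zero lysis). Samples were incubated 1 h at 37 °C with shaking at 200 rpm, then centrifuged. Supernatant was diluted 40-fold in distilled water and read at A540. Run in duplicate, repeated at least twice.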
# [15] = Hemolytic activity in sheep RBC assessed as hemolysis at 200 uM measured after 1 hr by UV spectrometer analysis; type: ADME, cell-based, Ovis aries, Erythrocyte; conditions: sheep red blood cells (erythrocytes), read-out: Activity; summary of the method: as §2
smiles,measurement,setting,value
CCNc1nccc(-c2c[nH]c3ccc(Br)cc23)n1,fold change (FC),[1],0
same,MIC,[2],64 µg/mL
same,MIC,[3],512 µg/mL
same,IC50,[4],14.2 µM
same,fold change (FC),[5],0
same,MIC,[6],512 µg/mL
same,EC50,[7],39.3 µM
same,MIC,[8],128 µg/mL
same,fold change (FC),[9],2
same,MIC,[10],16 µg/mL
same,MIC,[11],≥ 200 µM
same,fold change (FC),[12],0
same,fold change (FC),[13],0
Nc1nccc(-c2c[nH]c3ccc(Br)cc23)n1 [MERIDIANIN C],IC50,[4],22.7 µM
same,EC50,[7],> 50 µM
Nc1ncc(-c2c[nH]c3ccc(F)cc23)[nH]1,IC50,[4],40.2 µM
same,EC50,[7],> 50 µM
Nc1nccc(-c2c[nH]c3cc(Br)ccc23)n1 [MERIDIANIN D],fold change (FC),[1],0
same,"hemolysis at 1 h, 500 µM",[14],13%
same,IC50,[4],21.5 µM
same,fold change (FC),[5],0
same,"hemolysis at 1 h, 200 µM",[15],8%
same,EC50,[7],51 µM
same,fold change (FC),[9],0
same,MIC,[11],200 µM
same,fold change (FC),[12],0
same,fold change (FC),[13],0
CCCCCn1cc(-c2ccnc(N)n2)c2cc(Br)ccc21,IC50,[4],> 50 µM
same,EC50,[7],> 50 µM
Nc1nc(-c2c[nH]c3ccc(Br)cc23)c[nH]1,IC50,[4],9.5 µM
same,EC50,[7],> 50 µM
same,MIC,[11],100 µM
Nc1nccc(-c2c[nH]c3cc(Cl)ccc23)n1,IC50,[4],26.6 µM
same,EC50,[7],> 50 µM
Cn1cc(-c2ccnc(N)n2)c2ccc(Br)cc21,IC50,[4],26.7 µM
same,EC50,[7],> 50 µM
Nc1nccc(-c2c[nH]c3ccc(I)cc23)n1,fold change (FC),[1],0
same,MIC,[2],128 µg/mL
same,MIC,[3],512 µg/mL
same,IC50,[4],13.1 µM
same,fold change (FC),[5],0
same,MIC,[6],512 µg/mL
same,EC50,[7],28.1 µM
same,MIC,[8],64 µg/mL
same,fold change (FC),[9],0
same,MIC,[10],16 µg/mL
same,MIC,[11],≥ 200 µM
same,fold change (FC),[12],2
same,fold change (FC),[13],0
CCCCn1cc(-c2ccnc(N)n2)c2cc(Br)ccc21,IC50,[4],22.7 µM
same,EC50,[7],> 50 µM
Nc1nccc(-c2c[nH]c3cccc(Br)c23)n1,IC50,[4],> 50 µM
same,EC50,[7],> 50 µM
Cc1ccc2[nH]cc(-c3ccnc(N)n3)c2c1,IC50,[4],15.7 µM
same,EC50,[7],> 50 µM
CCCn1cc(-c2ccnc(N)n2)c2ccc(I)cc21,IC50,[4],> 50 µM
same,EC50,[7],> 50 µM
Nc1nccc(-c2cn(Cc3ccccc3)c3cc(Br)ccc23)n1,IC50,[4],27.3 µM
same,EC50,[7],> 50 µM
Nc1nccc(-c2c[nH]c3ccc(Cl)cc23)n1,IC50,[4],18.3 µM
same,EC50,[7],> 50 µM
CCn1cc(-c2ccnc(N)n2)c2ccc(Br)cc21,IC50,[4],39.1 µM
same,EC50,[7],> 50 µM
Nc1nccc(-c2c[nH]c3c(Br)cccc23)n1,IC50,[4],26 µM
same,EC50,[7],> 50 µM
CC(C)Cn1cc(-c2ccnc(N)n2)c2ccc(Br)cc21,IC50,[4],50.4 µM
same,EC50,[7],> 50 µM
Nc1ncc(-c2c[nH]c3cc(Cl)ccc23)[nH]1,IC50,[4],10.3 µM
same,EC50,[7],33.7 µM
Nc1ncc(-c2c[nH]c3ccc(Cl)cc23)[nH]1,IC50,[4],16 µM
same,EC50,[7],> 50 µM
Brc1ccc2[nH]cc(-c3ccnc(NCc4ccccc4)n3)c2c1,fold change (FC),[1],0
same,"hemolysis at 1 h, 500 µM",[14],32%
same,MIC,[2],64 µg/mL
same,MIC,[3],512 µg/mL
same,IC50,[4],6.9 µM
same,fold change (FC),[5],2
same,"hemolysis at 1 h, 200 µM",[15],9%
same,MIC,[6],256 µg/mL
same,EC50,[7],28.3 µM
same,MIC,[8],64 µg/mL
same,fold change (FC),[9],2
same,MIC,[10],16 µg/mL
same,MIC,[11],≥ 200 µM
same,fold change (FC),[12],2
same,fold change (FC),[13],0
Nc1nccc(-c2c[nH]c3ccc(F)cc23)n1,IC50,[4],16 µM
same,EC50,[7],> 50 µM
CCCn1cc(-c2ccnc(N)n2)c2ccc(Br)cc21,IC50,[4],34.5 µM
same,EC50,[7],> 50 µM
CNc1nccc(-c2c[nH]c3ccc(Br)cc23)n1,fold change (FC),[1],0
same,MIC,[2],64 µg/mL
same,MIC,[3],512 µg/mL
same,IC50,[4],25.5 µM
same,fold change (FC),[5],2
same,MIC,[6],256 µg/mL
same,EC50,[7],45 µM
same,MIC,[8],64 µg/mL
same,fold change (FC),[9],2
same,MIC,[10],16 µg/mL
same,MIC,[11],≥ 200 µM
same,fold change (FC),[12],2
same,fold change (FC),[13],0
Nc1nccc(-c2c[nH]c3cc(I)ccc23)n1,fold change (FC),[1],0
same,MIC,[2],128 µg/mL
same,MIC,[3],512 µg/mL
same,IC50,[4],13.2 µM
same,fold change (FC),[5],0
same,MIC,[6],512 µg/mL
same,EC50,[7],29.4 µM
same,MIC,[8],128 µg/mL
same,fold change (FC),[9],0
same,MIC,[10],16 µg/mL
same,MIC,[11],≥ 200 µM
same,fold change (FC),[12],0
same,fold change (FC),[13],0
CCCCn1cc(-c2ccnc(N)n2)c2ccc(Br)cc21,"hemolysis at 1 h, 500 µM",[14],73%
same,IC50,[4],> 50 µM
same,"hemolysis at 1 h, 200 µM",[15],56%
same,EC50,[7],> 50 µM
CC(C)Cn1cc(-c2ccnc(N)n2)c2cc(Br)ccc21,IC50,[4],14.9 µM
same,EC50,[7],> 50 µM
Cn1cc(-c2ccnc(N)n2)c2cc(Br)ccc21,fold change (FC),[1],2
same,MIC,[2],32 µg/mL
same,MIC,[3],64 µg/mL
same,IC50,[4],27.8 µM
same,fold change (FC),[5],2
same,MIC,[6],256 µg/mL
same,EC50,[7],> 50 µM
same,MIC,[8],16 µg/mL
same,fold change (FC),[9],4
same,MIC,[10],8 µg/mL
same,MIC,[11],≥ 200 µM
same,fold change (FC),[12],8
same,fold change (FC),[13],8
CCCn1cc(-c2ccnc(N)n2)c2cc(Br)ccc21,IC50,[4],15.1 µM
same,EC50,[7],> 50 µM
Nc1nccc(-c2c[nH]c3cc(F)ccc23)n1,IC50,[4],21.6 µM
same,EC50,[7],> 50 µM
Nc1nccc(-c2c[nH]c3ccccc23)n1,IC50,[4],29.5 µM
same,EC50,[7],> 50 µM
CN(C)c1nccc(-c2c[nH]c3ccc(Br)cc23)n1,fold change (FC),[1],0
same,MIC,[2],64 µg/mL
same,MIC,[3],512 µg/mL
same,IC50,[4],14.3 µM
same,fold change (FC),[5],0
same,MIC,[6],512 µg/mL
same,EC50,[7],35.7 µM
same,MIC,[8],128 µg/mL
same,fold change (FC),[9],2
same,MIC,[10],16 µg/mL
same,MIC,[11],≥ 200 µM
same,fold change (FC),[12],0
same,fold change (FC),[13],0
CCn1cc(-c2ccnc(N)n2)c2cc(Br)ccc21,IC50,[4],37.1 µM
same,EC50,[7],> 50 µM
